MEP2-GFP yeast = modulators of TOR pathway MEP2-GFP in S. cerevisiae; 0.51% of 330,000 active; GFP response vs DMSO, % at 10 µM; AID 2016; S. cerevisiae MEP2-GFP strain, flow cytometry GFP, 3 h; 100% = DMSO control level;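 active means GFP response versus DMSO above a set limit, roughly screen mean plus 3 SD, cut at about 180% in these data; inconclusive means fewer than 70 cells counted for a yeast strain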;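 further: median GFP fluorescence of the barcode-gated MEP2-GFP cells per well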
LAP4-GFP MLPCN = modulators of TOR pathway LAP4-GFP in S. cerevisiae; S. cerevisiae LAP4-GFP multiplex, flow cytometry GFP, 3 h; median GFP as percent of DMSO wells; GFP response vs DMSO, % at 10 µM; 0.34% of 320,000 active; AID 2023;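 active means GFP response vs DMSO above a set limit, about the screen mean plus 3 SD, cut at about 150% in these data; inconclusive means under 70 cell events counted for the yeast strain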
RPL19A TOR yeast = yeast TOR pathway RPL19A-GFP modulation | S. cerevisiae RPL19A-GFP strain, flow cytometry, 3 h; stronger effect = lower value | percent response vs DMSO, % at 10 µM | 0.3% of 330,000 active | AID 2025;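 active means percent response vs DMSO below 50%; inconclusive means fewer than 70 events counted for the yeast strain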;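 further: median channel GFP fluorescence of the barcoded RPL19A-GFP strain; ratio of sample median GFP to plate DMSO average so 100% = DMSO; lower means less RPL19A-GFP as with rapamycin TOR inhibition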
CIT2-GFP yeast = alters CIT2-GFP fluorescence in TOR pathway yeast screen. S. cerevisiae CIT2-GFP strain, flow cytometry, 3 h; 100 means same as DMSO wells. GFP response vs DMSO, % at 10 µM. 0.065% of 320,000 active;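 active means GFP response relative to DMSO above a set limit, near the screen mean plus 3 SD, cut at about 150% in these data; inconclusive means Fewer than 70 cells measured for a yeast strain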;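 further: ratio of well median GFP fluorescence to mean of DMSO wells on the plate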
AGP1-GFP MLPCN = alters AGP1-GFP fluorescence in TOR pathway yeast screen; GFP response vs DMSO, % at 10 µM; AID 2066; S. cerevisiae AGP1-GFP multiplex flow cytometry, 3 h; GFP as percent of DMSO wells; 0.02% of 320,000 active;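 active means GFP response relative to DMSO above a set limit, near screen average plus 3 SD, cut at about 150% in these data; inconclusive means fewer than 70 cells counted for the yeast strain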;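 further: median GFP channel fluorescence of the gated AGP1 strain per well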
T cell HTS = modulates CD8 T cell binding to vesicles; 2C CD8+ T cell-vesicle binding, flow cytometry; stronger effect = lower value; response (vesicle binding), % at 7 µM; 0.068% of 330,000 active; AID 2052;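 active means response, share of CD8 T cells binding vesicles, and their 90th percentile fluorescence all below set limits, cut at about 80% in these data, passing the limit was not always enough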;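 further: values below 100% mean blocked vesicle binding to the CD8+ T cells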
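Material: murine 2C transgenic CD8+ T lymphocytes / Also added: QL9-peptide-loaded Drosophila micro-vesicles bearing Ld, ICAM-1 and B7-1 / Schedule: binding step 1.5 h, 37 °C, antibody labelling 20 min, ice / Signal: flow cytometry, PE anti-B7-1 (FL2) versus Alexa647 anti-CD8 (FL8), PFA-fixed / Evaluation: percent CD8+ FL2 mean versus row control / Benchmarks: naked versus QL9-loaded vesicles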
Numbers without * were called inactive; i = inactive; ? = inconclusive; . = not tested or not shown; + = active, no number; [ ] = remark or other dose. A selection: hits, their analogues and other compounds. The true share with any hit is near 0.96%.

SMILES	MEP2-GFP yeast	LAP4-GFP MLPCN	RPL19A TOR yeast	CIT2-GFP yeast	AGP1-GFP MLPCN	T cell HTS
COc1ccc(S(=O)(=O)n2[nH]c(=O)c(CCO)c2C)cc1	114	106	95	137	108	268
N#Cc1c(NC(=O)/C=C/C(=O)O)sc2c1CCN(Cc1ccccc1)C2	367*[may fluoresce violet]	72	23*[may fluoresce violet]	?	?	385
CCOc1c(Br)ccc2c1sc1nc[nH]c(=O)c12	183*	105	.	105	27	306
Cc1cc(C)c2oc(C(=O)NC3CCS(=O)(=O)C3)cc(=O)c2c1 (configuration not stated)	114	108	102	109	103	246
COc1ccc(-c2nnc3c4ccccc4c(C)nn23)cc1	104	84	93	104	94	282
Cc1cc(-c2cc(C(=O)NC3CCCC3)on2)nc(NCC2CC2)n1	93	125	97	98	82	249
CCn1nc(NC(=O)C(C)C)c2cc3cccc(C)c3nc21	92	100	101	93	94	70
COc1ccc(NC(=S)Nc2cccc(S(=O)(=O)N3CCCCC3)c2)cc1	259*[may fluoresce violet]	54	23*[may fluoresce violet]	?	?	215
Cc1cccc(NC(=O)CS(=O)(=O)c2cn(CC(=O)N3CCOCC3)c3ccccc23)c1	187*[may fluoresce violet]	70	43*[may fluoresce violet]	?	?	298
O=C(C1CC1)N1CCc2cc(S(=O)(=O)NCC3COc4ccccc4O3)ccc21 (configuration not stated)	303*[may fluoresce violet]	75	23*[may fluoresce violet]	?	?	253
O=[N+]([O-])c1ccc(N2N=C(c3ccco3)CC2c2ccccc2)cc1 (configuration not stated)	122	132	93	223*	63	214
O=C1N[C@@H](Cc2ccccc2)C(=O)N2[C@H]3Nc4ccccc4[C@@]3([C@]34C[C@H]5C(=O)N[C@@H](Cc6ccccc6)C(=O)N5[C@H]3Nc3ccccc34)C[C@@H]12	98	91	99	99	103	369
O=C1CCCC(=O)N1c1ccc(O)cc1	97	97	103	101	102	574
O=C(Cc1c(F)cccc1Cl)Nc1ccc(S(=O)(=O)Nc2nccs2)cc1	109	95	103	104	101	136
COc1ccc(Cc2nnc(NC(=O)c3ccccc3F)s2)cc1	914*	294*	74	141	155*	166
CC(=O)Cc1nsc(NC(=O)c2ccc(-c3cccc(Cl)c3)o2)n1	94	95	98	91	94	229
COc1ccc(OC)c(C(=O)NC(CC(N)=O)c2ccc(N3CCCCCC3)c([N+](=O)[O-])c2)c1 (configuration not stated)	99	128	97	90	87	283
CN(CC(=O)Nc1ccc2c(c1)OCO2)S(=O)(=O)c1cccs1	302*[may fluoresce violet]	74	45*[may fluoresce violet]	?	?	196
Cc1ccc(SC(=O)c2c(C)noc2-c2cc(C)on2)cc1	105	155*	97	90	108	608
CCN1C(=O)/C(=C2\C=Cc3ccccc3N2CC)SC1=S	102	115	104	109	111	337
Cn1c(=O)[nH]c(=O)c2c1nc(N1CCCCC1)n2CCOc1ccccc1	218*	90	.	118	26	407
O=C(c1ccc(Br)cc1)N(Cc1ccco1)C1CCS(=O)(=O)C1 (configuration not stated)	161	88	20*[may fluoresce violet]	?	?	395
Cc1cccn2c(=O)c3cc(C(=O)NC4CCCCC4)c(=N)n(CCN4CCOCC4)c3nc12	98	91	92	97	77	353
CCCCNC(=O)c1cc2c(=O)n3cccc(C)c3nc2n(CCN2CCOCC2)c1=N	231*[may fluoresce violet]	75	43*[may fluoresce violet]	?	?	306
CC(OC(=O)CSc1ccc([N+](=O)[O-])cc1)C(=O)NCc1ccccc1 (configuration not stated)	83	201*	58	85	83	586
